Measurements reported in ChEMBL document CHEMBL1124346 (J Med Chem, 1989).

Assays:
[1] = target: Muscarinic acetylcholine receptor; assay: Binding activity against muscarinic acetylcholine receptor in rat brain using [3H]QNB as the radioligand; type: tissue-based
D(2) dopamine receptor [2] = target: T1, D(2) dopamine receptor (Rattus norvegicus, UniProt P61169); assay: Binding activity against dopamine receptor D2 in rat brain, using [3H]spiperone as the radioligand; type: tissue-based
Method in brief: (§1)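 Rat striatal membranes; [3H]spiperone 0.95–1.4 nM final, with 40 nM ketanserin in all tubes to mask 5HT-2 sites. Buffer 50 mM Tris-HCl pH 7.4 with 120 mM NaCl, 5 mM KCl, 2 mM CaCl2, 1 mM MgCl2; 37 °C.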

D(1A) dopamine receptor [3] = target: T2, D(1A) dopamine receptor (Rattus norvegicus, UniProt P18901); assay: Binding activity against Dopamine receptor D1 in rat brain, using [3H]SCH-23390 as the radioligand; type: tissue-based
T2 sequence (P18901 whole entry): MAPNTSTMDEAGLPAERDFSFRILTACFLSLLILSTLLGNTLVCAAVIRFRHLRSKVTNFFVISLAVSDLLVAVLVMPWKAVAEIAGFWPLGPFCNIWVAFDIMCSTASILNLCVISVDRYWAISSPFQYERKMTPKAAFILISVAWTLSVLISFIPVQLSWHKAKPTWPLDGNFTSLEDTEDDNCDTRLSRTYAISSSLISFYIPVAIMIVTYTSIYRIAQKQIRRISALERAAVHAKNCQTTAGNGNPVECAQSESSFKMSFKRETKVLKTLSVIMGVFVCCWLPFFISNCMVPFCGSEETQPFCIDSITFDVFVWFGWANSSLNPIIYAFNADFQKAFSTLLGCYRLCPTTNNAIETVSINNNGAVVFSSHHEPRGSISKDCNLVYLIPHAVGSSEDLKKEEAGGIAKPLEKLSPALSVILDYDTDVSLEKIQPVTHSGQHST

D(2) dopamine receptor [4] = target: T1, D(2) dopamine receptor; assay: Binding activity against dopamine D2 receptor in rat brain, using [3H]spiperone as the radioligand
D(1A) dopamine receptor [5] = target: T2, D(1A) dopamine receptor; assay: Binding activity against dopamine D1 receptor in rat brain, using [3H]SCH-23390 as the radioligand; type: tissue-based
Method in brief: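 Rat striatum homogenized in 50 mM Tris-HCl pH 7.4 with 5 mM MgSO4, washed and resuspended in 200 vol. Incubated with [3H]SCH 23390 0.45–0.76 nM final, 37 °C, 30 min; nonspecific binding with 1 μM SCH 23390.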

D(2) dopamine receptor [6] = target: T1, D(2) dopamine receptor; assay: Binding activity against Dopamine receptor D2 in rat brain, using [3H]spiperone as the radioligand; type: tissue-based; method in brief: as §1
[7] = target: Muscarinic acetylcholine receptor; assay: Binding activity against muscarinic receptor in rat brain using [3H]QNB as the radioligand; type: tissue-based

T1 sequence (P61169 whole entry): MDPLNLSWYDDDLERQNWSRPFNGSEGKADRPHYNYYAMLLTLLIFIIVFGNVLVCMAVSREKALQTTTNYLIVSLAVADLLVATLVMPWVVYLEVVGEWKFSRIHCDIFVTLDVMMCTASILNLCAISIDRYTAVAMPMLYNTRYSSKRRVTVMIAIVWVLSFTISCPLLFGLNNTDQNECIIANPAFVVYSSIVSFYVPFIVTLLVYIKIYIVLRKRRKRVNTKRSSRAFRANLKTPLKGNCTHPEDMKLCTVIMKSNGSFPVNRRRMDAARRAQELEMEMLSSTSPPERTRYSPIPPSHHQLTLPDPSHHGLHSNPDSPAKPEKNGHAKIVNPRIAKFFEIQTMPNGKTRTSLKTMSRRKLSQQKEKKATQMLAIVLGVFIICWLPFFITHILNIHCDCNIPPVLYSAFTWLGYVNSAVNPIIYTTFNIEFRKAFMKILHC

Compound	IC50 [1]	IC50 (D(2) dopamine receptor [2])	IC50 (D(1A) dopamine receptor [3])	IC50 (D(2) dopamine receptor [4])	IC50 (D(1A) dopamine receptor [5])	IC50 (D(2) dopamine receptor [6])	IC50 [7]
C/C=C1/c2ccccc2C=C(N2CCN(C)CC2)c2ccccc21	2600 nM	6970 nM	305 nM	–	–	–	–
CC1c2ccccc2C=C(N2CCN(C)CC2)c2ccccc21 (stereo unspecified)	1020 nM	2650 nM	74 nM	–	–	–	–
CN1CCN(C2=Nc3ccccc3Nc3ccccc32)CC1	–	–	–	> 10000 nM	895 nM	–	–
CN1CCN(C2=Nc3ccccc3Nc3ccc(Cl)cc32)CC1 [ISOCLOZAPINE]	–	–	–	–	63 nM	218 nM	55 nM
